Compound activity (PubChem BioAssay)
An excerpt weighted towards active compounds, which were near 2.4% of everything screened.
IMP-1 inh: blocks Pseudomonas aeruginosa IMP-1 metallo-beta-lactamase | purified IMP-1, nitrocefin hydrolysis, epi-absorbance fluorescence | inhibition, % at 5.6 µM | 290,000 compounds, 0.45% hits | AID 1556;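 active = inhibition above the mean plus 3 SD of all compounds in the same screening run, cut at about 4.5% in these data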;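 also: 0% = IMP-1 with DMSO and 100% = DMSO wells lacking enzyme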
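System: purified IMP-1; amount: IMP-1 0.2 nM before substrate addition; compound: single dose, 5.6 µM; times: 25 °C, 15 min preincubation, 25 min reaction; signal: Epi-absorbance via hydrolysed-nitrocefin quenching of white-plate fluorescence, 480/530 nm, EDTA stop; benchmarks: DMSO with and without IMP-1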
HGIII-sPLA2 inh: Inhibits HGIII-sPLA2 liposome hydrolysis, primary screen; 370,000 compounds, 0.56% hits; AID 743126; Q9NZ20; inhibition, % at 12.2 µM; QFRET BODIPY PC-A2 liposome hydrolysis, fluorescence;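 active = inhibition above mean plus 3 SD of compounds lying within the high and low control bounds, cut at about 19% in these data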;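 also: 0% = median of test compound wells and 100% = no enzyme DMSO wells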
VIM-2 inhibitor: blocks Pseudomonas aeruginosa VIM-2 metallo-beta-lactamase. AID 1527. purified VIM-2, nitrocefin hydrolysis, epi-absorbance fluorescence. 290,000 compounds, 0.89% hits. inhibition, % at 5.6 µM;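 active = inhibition above the mean of all tested compounds plus 3 SD, cutoff set per screening run, cut at about 7.5% in these data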;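 also: red hydrolysis product quenches plate fluorescence so inhibitors raise well fluorescence; 0% = enzyme with DMSO and 100% = DMSO without enzyme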
PfM18AAP inh-1: PfM18AAP enzyme inhibition. 290,000 compounds, 1.2% hits. recombinant PfM18AAP, H-Glu-NHMec fluorogenic cleavage. inhibition, % at 7.35 µM;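 active = inhibition above the campaign mean inhibition over all tested compounds plus 3 SD, cut at about 28% in these data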;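 also: 0% = plate median of test compound wells and 100% = 2 mM ZnCl2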
PfM18AAP inh-2: PfM18AAP inhibition, confirmation | inhibition, % at 7.35 µM | recombinant PfM18AAP, H-Glu-NHMec fluorogenic cleavage | 2,400 compounds, 28% hits | shares compounds with PfM18AAP inh-1;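 active = mean inhibition over replicate wells above the hit cutoff set for the earlier primary screen, cut at about 29% in these data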;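 also: 0% = median of test compound wells and 100% = 2 mM ZnCl2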
CTSL1 counter: counter-screen for PFM18AAP inhibitors: confirmation of human cathepsin L inhibitors; shares compounds with PfM18AAP inh-1; purified cathepsin L1, Z-Leu-Arg-MCA fluorescence; inhibition, % at 5.96 µM; 2,400 tested, under 10 active;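 active = average inhibition across replicates above the hit cutoff set in the earlier primary screen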;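 also: 0% = median of test compound wells and 100% = Z-Phe-Ala-diazomethylketone 1 µM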
Target sequence (P07711 whole entry, looked up): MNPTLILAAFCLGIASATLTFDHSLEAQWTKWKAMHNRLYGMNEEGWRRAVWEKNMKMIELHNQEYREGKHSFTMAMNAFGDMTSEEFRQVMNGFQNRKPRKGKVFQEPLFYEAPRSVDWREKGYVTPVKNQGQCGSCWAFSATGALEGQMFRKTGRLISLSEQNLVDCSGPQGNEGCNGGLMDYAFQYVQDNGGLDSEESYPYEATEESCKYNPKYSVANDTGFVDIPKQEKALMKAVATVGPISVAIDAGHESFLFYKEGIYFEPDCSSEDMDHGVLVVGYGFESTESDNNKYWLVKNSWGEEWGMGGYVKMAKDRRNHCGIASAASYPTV
The depositor's hits bear a star; . = no result given.

SMILES	IMP-1 inh	HGIII-sPLA2 inh	VIM-2 inhibitor	PfM18AAP inh-1	PfM18AAP inh-2	CTSL1 counter
Cc1ccccc1CN1CCCCC(NC(=O)C2CCC2)C1=O (centres undefined)	.	3	.	.	.	.
CCN=C1S/C(=C\c2ccc(-c3cccc(C(=O)O)c3)o2)C(=O)N1CC	-1	.	-4	0	.	.
O=C(O)c1ccc(/C=C2\SC(=S)N(Nc3ccccc3)C2=O)cc1	-2	-8	-2	12	.	.
O=C(CSc1nnc(-c2cccs2)n1Cc1ccco1)Nc1ccc(OCc2ccccc2)cc1	.	-15	.	.	.	.
CC(=O)c1c(C)[nH]c(C(=O)OCC(=O)NCc2cccs2)c1C	.	2	.	.	.	.
Cc1ccc(-c2csc3ncnc(-n4cnc5ccccc54)c23)cc1	-2	0	-1	3	.	.
COc1cccc(/C=N/Nc2ccnc(=O)[nH]2)c1O	-4	0	-2	43*	-12	2
O=C(O)CCC(=O)Nc1ccc(Cc2ccc(NC(=O)CCC(=O)O)c(O)c2)cc1O	-3	-1	1	58*	-6	0
CC/C(CC(=O)C(F)(F)F)=N\NC(=O)/C(C#N)=C/N(C)C	-4	0	-4	43*	-54	8
CCN1CCN(CC(O)COc2ccc(C)c(C)c2)CC1 (centres undefined)	-4	4	-4	-1	.	.
CCOc1ccc(Br)cc1C1=NN(C(C)=O)C(c2ccc([N+](=O)[O-])s2)O1 (centres undefined)	-2	2	-6	8	.	.
Cc1nc2ccccn2c1C(=O)NNC(=O)Nc1cccc(C(F)(F)F)c1	0	7	-2	64*	33*	8
CCc1nnc(NC(=O)CSc2nnc(COc3cccc(C)c3)o2)s1	-2	-10	-1	47*	-40	-5
COc1ccc(NC(=O)c2cc(C3CCCCN3S(=O)(=O)c3cccs3)on2)c(C)c1 (centres undefined)	.	-8	.	.	.	.
COC(=O)[C@H](CC(C)C)N1Cc2nnn(CC3CCCCC3)c2-c2ccccc2S1(=O)=O	.	1	.	.	.	.
COC(=O)Nc1nc(Sc2ncc(C(F)(F)F)cc2Cl)n[nH]1	-1	-4	-2	69*	70*	-1
CC(Sc1ncn[nH]1)C(=O)NCc1ccccc1 (centres undefined)	-2	10	-3	35*	17	-1
COC(=O)Cc1ccc(O)c(N)c1	-3	3	-2	54*	61*	0
CC1(C)Cc2c(c(N3CCOCC3)nc3sc(C(N)=O)c(N)c23)CO1	0	-2	2	43*	11	3
Cc1cc(Cl)ccc1NC(=S)N1CCN(C(=O)c2ccco2)CC1	-2	7	-2	4	.	.
CCn1c(Cc2cccs2)nnc1SCC(=O)Nc1ccc(Cl)cc1C	.	-11	.	.	.	.
CN(c1ccc(O)cc1)c1nc(-c2cccs2)cs1	1	0	5	39*	-5	1
Cc1c(CC(=O)O)c(=O)oc2cc3occ(-c4ccccc4)c3cc12	0	-7	-5	0	.	.
Cc1ccc(/C=c2\sc3n(c2=O)CN(c2cccc(Br)c2)CN=3)o1	-2	-9	-1	37*	-58	-2
NS(=O)(=O)c1ccc(NNC(=O)c2sccc2Cl)cc1	-1	8	0	52*	28	-8
SMILES	IMP-1 inh	HGIII-sPLA2 inh	VIM-2 inhibitor	PfM18AAP inh-1	PfM18AAP inh-2	CTSL1 counter
Oc1ccc(/C=N/Nc2cc(N3CCCC3)nc(N3CCCC3)n2)cc1O	-2	2	-1	40*	27	4
c1ccc(-c2csc(NC3CCCCC3)n2)cc1	0	14	-2	-5	.	.
C=CCN1[C@@H](C)COc2cccc(N3CCCC3)c2S1(=O)=O	.	-1	.	.	.	.
CCOC(=O)c1cnc2ccc(OCC)cc2c1NCCN1CCOCC1	-4	3	-2	3	.	.
Cc1cc(=O)n2[nH]c(N)c(N=Nc3ccccc3)c2n1	-6	-2	-2	41*	32*	8
Cc1nc(CCNC(=O)c2cc(COc3ccc(F)cc3Cl)on2)sc1C	-4	-14	0	-1	.	.
CCOc1ccc(NC(=O)c2sc3nc(N4CCOCC4)c4c(c3c2N)CC(C)(C)OC4)cc1	-2	-1	-1	42*	0	-1
O=C(Nn1cnnc1)c1ccccc1CCc1ccccc1	-5	0	-3	42*	35*	-1
O=C(C1=C(O)C(=O)N(CCN2CCOCC2)C1c1ccc([N+](=O)[O-])cc1)c1cc2ccccc2o1 (centres undefined)	-2	.	-1	34*	-36	-1
Cc1ccc(-n2sc3ccccc3c2=O)cc1S(=O)(=O)N1CCCCC1	-5	4	3	40*	66*	-1
O=C1NC[C@H](CCCCN2CCN(CCC3CCCCC3)C(=O)C2=O)N(CCc2ccc(O)cc2)C1=O	.	8	.	.	.	.
COc1ccc(C(=O)N/N=C(/C)c2cccc(NC(=O)c3ccncc3)c2)cc1OC	-2	2	-4	-4	.	.
COC(=O)C1Cc2c([nH]c3ccccc23)C2(CCN(Cc3ccccc3)CC2)N1 (centres undefined)	-2	-5	-1	-15	.	.
O=C(CSc1ncn[nH]1)c1ccc(OC(F)F)cc1	-4	-30	-1	39*	15	-4
Cc1ccc(OCC(=O)n2cnnc2N)c(C)c1	-5	.	-1	57*	54*	-4
CCCCCNC(=O)C(c1ccc(C(F)(F)F)cc1)n1c(=O)c(-c2ccco2)nc2ccccc21 (centres undefined)	.	3	.	.	.	.
CCCCN1CC(=O)N2[C@H](C[C@@]3(C)c4ccccc4N(S(=O)(=O)c4ccccc4)[C@@H]23)C1=O	.	1	.	.	.	.
O=C1OC(Nc2ccc3c(c2)OCO3)c2ccccc21 (centres undefined)	-5	3	-1	45*	22	4
NS(=O)(=O)c1cccc(NC(=O)CSc2nnc(NC3CC3)s2)c1	.	-4	.	.	.	.
CC(=O)C1=C(C)Nc2cc(C(F)(F)F)ccc2S1	-4	-4	-1	36*	-4	-1
CC(C)C[C@H]1COc2cccc(F)c2S(=O)(=O)N1Cc1cn(CC2CCCCC2)nn1	.	15	.	.	.	.
COc1ccc(/C=C/S(=O)(=O)NCCc2ccccc2)c(CNC(=O)OC(C)(C)C)c1	.	-16	.	.	.	.
CCN(CC)c1ccc(N=C2C(=O)Nc3ccccc32)cc1	-18	10	-5	63*	-24	-1
O=C(NCc1cccnc1)NC1(C(F)(F)F)Oc2ccccc2O1	-2	-3	-4	55*	-2	4
COc1cccc(NC(=O)c2cc3cccc(OC)c3o/c2=N\O)c1	-3	.	0	51*	17	-1
COc1ccc(CNC(=O)CN(Cc2ccccc2F)C(=O)c2csnn2)cc1	-1	-2	1	-16	.	.
COc1ccc(CN2CCN(Cc3cccc(F)c3)CC2)cc1OC	-2	9	-3	2	.	.
